One block for each compound: values may come before it.
Key:
Nox2 [1] = target: T1, Nox2 (Homo sapiens, UniProt P04839); assay: Cell-free Nox2 activity in lysed COS-Nox2 cells; format: biochemical; details: 6.3 μM compound; COS-Nox2 cell lysate, 130 μM LiDS, 180 μM NADPH
T1 sequence (P04839 2-570 limits assumed): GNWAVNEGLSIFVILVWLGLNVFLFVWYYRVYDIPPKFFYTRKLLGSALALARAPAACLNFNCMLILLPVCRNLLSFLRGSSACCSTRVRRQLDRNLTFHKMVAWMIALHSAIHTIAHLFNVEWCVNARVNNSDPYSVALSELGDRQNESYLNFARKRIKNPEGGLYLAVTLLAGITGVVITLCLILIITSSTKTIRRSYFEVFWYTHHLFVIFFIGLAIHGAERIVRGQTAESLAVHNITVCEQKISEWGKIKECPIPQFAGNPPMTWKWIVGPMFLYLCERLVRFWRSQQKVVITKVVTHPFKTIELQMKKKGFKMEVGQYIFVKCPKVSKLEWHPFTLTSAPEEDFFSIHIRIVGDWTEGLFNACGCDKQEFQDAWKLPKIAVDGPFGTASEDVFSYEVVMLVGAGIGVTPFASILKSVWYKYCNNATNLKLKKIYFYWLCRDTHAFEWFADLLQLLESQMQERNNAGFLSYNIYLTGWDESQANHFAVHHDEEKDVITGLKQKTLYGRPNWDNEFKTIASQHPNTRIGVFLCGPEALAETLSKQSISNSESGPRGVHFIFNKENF
T1 sequence (P13498 2-195 partner limits assumed): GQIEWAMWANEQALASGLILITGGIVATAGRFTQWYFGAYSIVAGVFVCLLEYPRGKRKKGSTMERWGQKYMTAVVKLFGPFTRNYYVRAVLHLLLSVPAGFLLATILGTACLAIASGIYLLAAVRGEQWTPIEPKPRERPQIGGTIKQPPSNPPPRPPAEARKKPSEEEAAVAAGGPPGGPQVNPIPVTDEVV
Outline: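 Cell-free system: COS-Nox2 cell lysate is preincubated with test compound for 15 min at 25 °C. Subunits are assembled with 130 μM LiDS, and the reaction is started with 180 μM NADPH. O2•− is measured as the initial linear rate of SOD-inhibitable cytochrome C reduction, in nmol O2•− per min per 10^7 cell equivalents.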

cell viability = assay: CytoTox-Glo cell viability assay; format: cell-based; details: only at the highest concentration tested
Nox2 [2] = target: T1, Nox2; assay: L-012 chemiluminescence assay of O2•− generation in whole COS-Nox2 cells; format: cell-based
Outline: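 Stable Nox2-transfected COS cells, stimulated with 5 μM PMA; O2•− is detected by L-012 chemiluminescence. The primary screen of library compounds ran at 100, 50, 25 and 12.5 μM. Follow-up concentration–response data are expressed as % of vehicle control (mean ± SEM of 3–7 independent experiments), and IC50 is extrapolated from the curve slope.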

Nox4 = target: T2, Nox4 (Homo sapiens, UniProt Q9NPH5); assay: Amplex Red assay of constitutive Nox4 activity; format: cell-based; details: for Nox4 activity (in words): Amplex Red, COS-Nox4 cells
T2 sequence (Q9NPH5 1-578): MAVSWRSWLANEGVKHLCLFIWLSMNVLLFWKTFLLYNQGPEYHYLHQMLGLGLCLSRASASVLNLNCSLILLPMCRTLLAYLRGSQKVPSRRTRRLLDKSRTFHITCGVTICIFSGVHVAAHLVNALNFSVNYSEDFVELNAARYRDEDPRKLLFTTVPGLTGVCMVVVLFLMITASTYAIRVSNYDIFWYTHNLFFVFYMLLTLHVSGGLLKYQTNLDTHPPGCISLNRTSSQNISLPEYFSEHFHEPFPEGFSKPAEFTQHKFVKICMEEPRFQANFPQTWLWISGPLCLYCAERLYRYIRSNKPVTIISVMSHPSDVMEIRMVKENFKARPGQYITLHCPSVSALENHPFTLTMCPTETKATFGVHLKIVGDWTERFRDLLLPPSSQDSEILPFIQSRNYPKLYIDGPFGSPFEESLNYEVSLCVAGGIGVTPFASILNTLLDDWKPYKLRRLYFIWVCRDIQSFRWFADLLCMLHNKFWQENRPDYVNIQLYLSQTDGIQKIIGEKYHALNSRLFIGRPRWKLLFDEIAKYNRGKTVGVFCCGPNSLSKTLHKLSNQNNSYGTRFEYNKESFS
T2 sequence (P13498 2-195 partner limits assumed): T1 sequence (P13498 2-195 partner limits assumed)
Outline: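 Transiently transfected COS-Nox4 cells, unstimulated (constitutive activity), pretreated with various test compound concentrations for 15 min. The initial rate of H2O2 production is read by Amplex Red fluorescence. Results are given as % of vehicle control, mean ± SEM of 3–7 independent experiments; IC50 comes from the concentration–response curve.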

Nox1 = target: T3, Nox1 (Homo sapiens, UniProt Q9Y5S8); format: cell-based; details: for Nox1 activity (in words): summary of Table 1
T3 sequence (Q9Y5S8 1-564): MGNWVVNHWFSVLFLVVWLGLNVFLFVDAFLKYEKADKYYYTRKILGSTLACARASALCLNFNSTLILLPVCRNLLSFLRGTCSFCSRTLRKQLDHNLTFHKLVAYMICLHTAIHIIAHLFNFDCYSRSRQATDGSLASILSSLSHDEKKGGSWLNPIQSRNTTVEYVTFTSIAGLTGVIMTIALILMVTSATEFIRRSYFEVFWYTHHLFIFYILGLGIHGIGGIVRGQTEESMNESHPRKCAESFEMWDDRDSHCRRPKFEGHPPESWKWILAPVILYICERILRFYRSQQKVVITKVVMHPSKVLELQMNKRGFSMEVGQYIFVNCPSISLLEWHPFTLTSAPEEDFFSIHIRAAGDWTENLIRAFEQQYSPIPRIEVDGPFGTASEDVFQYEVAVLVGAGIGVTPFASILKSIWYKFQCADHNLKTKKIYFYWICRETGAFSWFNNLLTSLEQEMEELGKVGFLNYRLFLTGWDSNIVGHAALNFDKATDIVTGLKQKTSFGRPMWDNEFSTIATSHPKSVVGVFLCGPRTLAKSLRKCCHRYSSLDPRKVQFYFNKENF
T3 sequence (P13498 2-195 partner limits assumed): T1 sequence (P13498 2-195 partner limits assumed)

Nox5 = target: T4, Nox5 (Homo sapiens, UniProt Q96PH1); assay: L-012 assay of Nox5 activity in HEK-Nox5 cells; format: cell-based; details: summary of Table 1
T4 sequence (Q96PH1 1-765): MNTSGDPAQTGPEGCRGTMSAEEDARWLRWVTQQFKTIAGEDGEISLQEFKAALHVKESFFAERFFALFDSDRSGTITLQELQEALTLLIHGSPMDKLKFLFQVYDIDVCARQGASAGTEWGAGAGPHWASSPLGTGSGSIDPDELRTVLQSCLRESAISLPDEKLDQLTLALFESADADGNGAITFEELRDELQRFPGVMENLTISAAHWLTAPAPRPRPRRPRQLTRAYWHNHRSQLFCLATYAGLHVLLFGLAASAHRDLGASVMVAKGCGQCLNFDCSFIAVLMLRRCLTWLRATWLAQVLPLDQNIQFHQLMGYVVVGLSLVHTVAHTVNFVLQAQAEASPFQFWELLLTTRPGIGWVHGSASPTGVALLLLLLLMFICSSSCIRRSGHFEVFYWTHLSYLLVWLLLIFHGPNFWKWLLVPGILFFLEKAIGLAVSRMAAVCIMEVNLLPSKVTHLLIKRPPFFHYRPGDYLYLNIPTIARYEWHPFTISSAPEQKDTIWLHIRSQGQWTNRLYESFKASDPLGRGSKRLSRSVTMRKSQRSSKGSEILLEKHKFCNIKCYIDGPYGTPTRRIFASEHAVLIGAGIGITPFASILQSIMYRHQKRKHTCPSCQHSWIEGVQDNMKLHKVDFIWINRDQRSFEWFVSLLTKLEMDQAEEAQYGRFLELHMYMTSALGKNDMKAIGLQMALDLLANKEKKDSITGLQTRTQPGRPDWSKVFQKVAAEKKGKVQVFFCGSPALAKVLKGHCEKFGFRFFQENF

Nox2 [3] = target: T1, Nox2; assay: Amplex Red assay of ROS generation in whole COS-Nox2 cells; format: cell-based
Outline: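 Whole COS-Nox2 cells stimulated with 5 μM PMA, with SOD added to convert O2•− to H2O2. H2O2 is read by Amplex Red fluorescence across a concentration range of test compound. Activity is expressed as % of vehicle control, as mean ± SEM of 3–7 independent experiments; IC50 is derived from the concentration–response curve.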

SMILES: C=C(C)C[C@@H]1N[C@H]2CC(C)(C)[C@@H]1c1c(Br)cccc12 [Compound 7]
LiDS-stimulated O2•− generation (Nox2 [1]): almost non-stimulated levels
Effect on cell viability (cell viability): effect on cell viability

SMILES: C=C(C)C[C@@H]1N[C@H]2CC(C)(C)[C@@H]1c1ccccc12 [Compound 8]
Activity in primary screen (Nox2 [2]; UPCMLD library screen at 100, 50, 25, and 12.5 μM, L-012, COS-Nox2 cells): inactive
IC50 (Nox4): > 100 µM

SMILES: C=C(C)C[C@H]1[C@H]2c3c(Br)cccc3[C@H](CC2(C)C)N1Cc1ccnc2ccccc12 [Compound 11b]
IC50 (Nox4): > 100 µM

SMILES: C=C(C)C[C@H]1[C@H]2c3c(Br)cccc3[C@H](CC2(C)C)N1Cc1c[nH]c2ccccc12 [Compound 11c]
IC50 (Nox4): > 100 µM

SMILES: C=C(C)C[C@H]1[C@H]2c3c(Br)cccc3[C@H](CC2(C)C)N1CCCCC [Compound 11g]
Nox1 activity (in words) (Nox1): virtually no effect
Nox4 activity (in words) (Nox4): virtually no effect
Nox5 activity (in words) (Nox5): virtually no effect

SMILES: C=C(C)C[C@H]1[C@H]2c3c(Br)cccc3[C@H](CC2(C)C)N1Cc1cccs1 [Compound 11h]
Nox1 activity (in words) (Nox1): virtually no effect
IC50 (Nox4): > 100 µM
Nox4 activity (in words) (Nox4): virtually no effect
Nox5 activity (in words) (Nox5): virtually no effect

SMILES: CC(C)C[C@@H]1N[C@H]2CC(C)(C)[C@@H]1c1c(Br)cccc12 [Compound 13]
Nox2 inhibitory activity (in words) (Nox2 [2]; text summary of Table 1 (Amplex Red and L-012 assays)): retained inhibitory activity
Nox1 activity (in words) (Nox1): retained inhibitory activity
Nox5 activity (in words) (Nox5): retained inhibitory activity
Effect on cell viability (cell viability): effect on cell viability

Results, then the compound that gave them:

IC50 (Nox4): > 100 µM
SMILES: C=C(C)C[C@H]1[C@H]2c3c(-c4ccc(Cl)c(Cl)c4)cccc3[C@H](CC2(C)C)N1Cc1ccc2c(c1)OCO2 [Compound 12b]

IC50 (Nox2 [3]): > 100 µM
IC50 (Nox2 [2]): > 100 µM
SMILES: C=C(C)C[C@@H]1N[C@H]2CC(C)(C)[C@@H]1c1c(-c3cccnc3)cccc12 [Compound 12d]

IC50 (Nox1): > 100 µM
SMILES: C=C(C)C[C@H]1[C@H]2c3c(Br)cccc3[C@H](CC2(C)C)N1S(C)(=O)=O [Compound 14a]

IC50 (Nox4): > 100 µM
SMILES: C=C(C)C[C@H]1[C@H]2c3c(Br)cccc3[C@H](CC2(C)C)N1S(=O)(=O)c1ccc(F)cc1 [Compound 14b]

Reference: PMC3897123 (MedChemComm, 2013)
